Reference: ChEMBL document CHEMBL1212925, “Replacement of imidazolyl by pyridyl in biphenylmethylenes results in selective CYP17 and dual CYP17/CYP11B1 inhibitors for the treatment of prostate cancer” (J Med Chem, 2010)

Columns and labels:
[1] = target: T1, Cytochrome P450 11B1, mitochondrial (Homo sapiens, UniProt P15538); assay: Inhibition of human CYP11B1 expressed in hamster fibroblast
T1 sequence (P15538 whole entry): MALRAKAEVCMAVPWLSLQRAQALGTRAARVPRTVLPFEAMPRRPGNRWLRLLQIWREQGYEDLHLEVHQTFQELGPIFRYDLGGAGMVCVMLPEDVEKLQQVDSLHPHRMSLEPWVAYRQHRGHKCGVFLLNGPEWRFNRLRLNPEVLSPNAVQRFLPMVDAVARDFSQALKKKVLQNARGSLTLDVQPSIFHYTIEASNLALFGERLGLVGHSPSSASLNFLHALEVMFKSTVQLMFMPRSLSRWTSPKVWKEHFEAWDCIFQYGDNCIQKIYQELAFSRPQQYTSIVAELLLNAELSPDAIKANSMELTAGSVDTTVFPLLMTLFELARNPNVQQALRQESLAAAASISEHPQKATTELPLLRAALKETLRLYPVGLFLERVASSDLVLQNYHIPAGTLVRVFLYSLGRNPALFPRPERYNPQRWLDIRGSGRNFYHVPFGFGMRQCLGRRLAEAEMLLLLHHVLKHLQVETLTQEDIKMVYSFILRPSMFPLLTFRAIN
Method in brief: (§1)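 V79 MZh hamster fibroblasts expressing human CYP11B1 or CYP11B2 incubated with [14C]11-deoxycorticosterone substrate at 100 nM and inhibitor at varied concentrations. Product formation monitored by HPTLC with phosphoimager. IC50 from mean of at least three tests; SD within 5%.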

[2] = target: T2, Cytochrome P450 11B2, mitochondrial (Homo sapiens, UniProt P19099); assay: Inhibition of human CYP11B2 expressed in hamster fibroblast; method in brief: as §1
T2 sequence (P19099 whole entry): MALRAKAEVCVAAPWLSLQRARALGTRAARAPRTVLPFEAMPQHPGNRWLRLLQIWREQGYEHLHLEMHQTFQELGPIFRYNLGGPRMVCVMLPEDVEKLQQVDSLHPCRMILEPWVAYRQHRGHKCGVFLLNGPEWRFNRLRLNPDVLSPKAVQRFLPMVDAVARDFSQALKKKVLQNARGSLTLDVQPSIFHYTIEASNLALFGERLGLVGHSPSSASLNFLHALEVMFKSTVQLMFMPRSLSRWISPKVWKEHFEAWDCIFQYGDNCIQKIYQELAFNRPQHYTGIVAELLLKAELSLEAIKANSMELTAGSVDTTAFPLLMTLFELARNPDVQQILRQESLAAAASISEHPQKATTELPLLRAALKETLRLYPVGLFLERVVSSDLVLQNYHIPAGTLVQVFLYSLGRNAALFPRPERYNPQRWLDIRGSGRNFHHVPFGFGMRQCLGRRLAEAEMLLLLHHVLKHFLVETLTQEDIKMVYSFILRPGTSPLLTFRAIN

[3] = target: T3, Aromatase (Homo sapiens, UniProt P11511); assay: Inhibition of human placental CYP19
T3 sequence (P11511 whole entry): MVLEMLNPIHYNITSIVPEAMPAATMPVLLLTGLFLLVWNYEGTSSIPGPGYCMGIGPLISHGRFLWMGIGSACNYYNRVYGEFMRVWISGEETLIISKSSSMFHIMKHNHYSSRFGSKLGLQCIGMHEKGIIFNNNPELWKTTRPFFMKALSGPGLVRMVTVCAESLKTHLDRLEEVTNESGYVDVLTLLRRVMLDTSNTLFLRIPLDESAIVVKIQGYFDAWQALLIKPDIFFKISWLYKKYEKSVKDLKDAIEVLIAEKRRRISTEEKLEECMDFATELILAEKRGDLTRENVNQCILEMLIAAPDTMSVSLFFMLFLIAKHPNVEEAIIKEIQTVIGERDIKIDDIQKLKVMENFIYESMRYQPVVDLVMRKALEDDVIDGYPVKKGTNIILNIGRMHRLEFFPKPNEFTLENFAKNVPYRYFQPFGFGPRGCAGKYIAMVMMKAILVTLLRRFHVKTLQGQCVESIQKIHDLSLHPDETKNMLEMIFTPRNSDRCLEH
Method in brief: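 Human placental microsomes with [1β-3H]androstenedione substrate at 500 nM, run in vitro. IC50 values are means of at least three tests; SD within 5%.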

[4] = target: T4, Steroid 17-alpha-hydroxylase/17,20 lyase (Homo sapiens, UniProt P05093); assay: Inhibition of human CYP17 expressed in Escherichia coli
T4 sequence (P05093 whole entry): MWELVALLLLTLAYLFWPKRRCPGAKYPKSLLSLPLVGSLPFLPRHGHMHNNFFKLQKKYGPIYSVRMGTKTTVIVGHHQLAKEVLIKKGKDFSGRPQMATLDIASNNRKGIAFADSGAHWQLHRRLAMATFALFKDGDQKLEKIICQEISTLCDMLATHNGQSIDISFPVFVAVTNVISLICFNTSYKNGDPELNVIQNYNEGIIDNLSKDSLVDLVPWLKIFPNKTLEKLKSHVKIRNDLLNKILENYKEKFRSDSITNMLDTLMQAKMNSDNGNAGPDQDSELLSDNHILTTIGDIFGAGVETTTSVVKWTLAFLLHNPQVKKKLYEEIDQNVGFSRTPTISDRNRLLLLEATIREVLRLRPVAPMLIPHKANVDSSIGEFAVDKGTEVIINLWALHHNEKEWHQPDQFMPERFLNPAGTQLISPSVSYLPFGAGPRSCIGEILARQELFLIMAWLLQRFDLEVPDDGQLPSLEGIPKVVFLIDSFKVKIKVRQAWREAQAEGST
Method in brief: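 Enzyme source: 50 000 sediment of homogenized E. coli co-expressing human CYP17 and NADPH-P450 reductase. Substrate and product separated by HPLC with UV detection.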

[5] = target: Cytochrome P450 3A4 (Homo sapiens, UniProt P08684); assay: Inhibition of recombinant CYP3A4 expressed in baculovirus-infected insect microsome; assay type: ADME
Chain of Cytochrome P450 3A4 (P08684 whole entry): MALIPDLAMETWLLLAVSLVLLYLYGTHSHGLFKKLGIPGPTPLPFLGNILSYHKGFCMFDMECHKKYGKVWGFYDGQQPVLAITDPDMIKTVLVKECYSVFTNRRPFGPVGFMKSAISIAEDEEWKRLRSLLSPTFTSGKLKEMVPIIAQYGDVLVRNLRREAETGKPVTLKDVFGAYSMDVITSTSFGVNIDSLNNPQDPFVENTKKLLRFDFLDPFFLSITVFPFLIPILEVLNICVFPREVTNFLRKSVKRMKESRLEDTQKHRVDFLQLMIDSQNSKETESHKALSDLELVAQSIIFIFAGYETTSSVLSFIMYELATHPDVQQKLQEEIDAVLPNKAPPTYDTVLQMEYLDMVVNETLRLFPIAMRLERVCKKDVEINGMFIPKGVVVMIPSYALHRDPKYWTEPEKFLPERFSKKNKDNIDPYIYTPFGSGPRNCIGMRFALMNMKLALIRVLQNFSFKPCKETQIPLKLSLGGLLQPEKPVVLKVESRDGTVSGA

Question: What does the source list for Oc1ccc(-c2ccc(Cc3ccncc3)cc2)cc1F?
Answer: IC50 [1]: 0.85 µM; IC50 [2]: 0.21 µM; IC50 [3]: 2.69 µM

Question: Which IC50 [1] does the source give for Nc1ccc(-c2ccc(Cc3ccncc3)cc2)cc1N here?
Answer: The IC50 was 0.902 µM.

Question: And the IC50 [2]?
Answer: The IC50 was 0.367 µM.

Question: What about the IC50 [3] of the same molecule?
Answer: Its IC50 is > 25 µM.

Question: For Fc1ccc(-c2ccc(Cc3ccncc3)cc2)cc1F, which IC50 [1] is on record?
Answer: Its IC50 is 4.74 µM.

Question: What about the IC50 [2] of the same molecule?
Answer: Its IC50 is 0.273 µM.

Question: And the IC50 [4]?
Answer: The IC50 was 0.598 µM.

Question: COc1ccc(-c2ccc(Cc3ccncc3)cc2)cc1F was tested. Which IC50 [4] did it give?
Answer: The IC50 was 3.34 µM.

Question: With CC(C)(C)OC(=O)Nc1ccc(-c2ccc(Cc3ccncc3)cc2)cc1 as the molecule, how does the IC50 [4] read?
Answer: Its IC50 is 1.37 µM.

Question: CC(C)(C)OC(=O)Nc1ccc(-c2ccc(Cc3ccncc3)cc2)cc1F was tested. Which IC50 [4] did it give?
Answer: The IC50 was > 10 µM.

Question: CC(C)(C)OC(=O)Nc1ccc(-c2ccc(Cc3ccncc3)cc2)cc1NC(=O)OC(C)(C)C was tested. Which IC50 [4] did it give?
Answer: Its IC50 is > 10 µM.

Question: How did the IC50 [4] turn out when COc1ccc(-c2ccc(Cc3ccncc3)cc2)cc1NC(=O)OC(C)(C)C was run?
Answer: The IC50 was > 10 µM.

Question: For c1cc(Cc2ccc(-c3ccsc3)cc2)ccn1, which IC50 [1] is on record?
Answer: Its IC50 is 0.415 µM.

Question: What about the IC50 [2] of the same molecule?
Answer: The IC50 was 0.331 µM.

Question: And the IC50 [4]?
Answer: Its IC50 is 0.647 µM.

Question: c1csc(-c2ccc(Cc3ccncc3)cc2)c1 was tested. Which IC50 [1] did it give?
Answer: Its IC50 is 0.422 µM.

Question: And the IC50 [2]?
Answer: Its IC50 is 0.796 µM.

Question: And the IC50 [4]?
Answer: The IC50 was 0.647 µM.

Question: c1cc(Cc2ccc(-c3ccc4[nH]ccc4c3)cc2)ccn1 was tested. Which IC50 [1] did it give?
Answer: Its IC50 is 0.469 µM.

Question: And the IC50 [2]?
Answer: The IC50 was 0.231 µM.

Question: What about the IC50 [4] of the same molecule?
Answer: The IC50 was 0.76 µM.

Question: COc1ccc2cc(-c3ccc(Cc4ccncc4)cc3)ccc2c1 was tested. Which IC50 [4] did it give?
Answer: Its IC50 is 2 µM.

Question: Oc1ccc2cc(-c3ccc(Cc4ccncc4)cc3)ccc2c1 was tested. Which IC50 [1] did it give?
Answer: The IC50 was 0.627 µM.

Question: And the IC50 [5]?
Answer: Its IC50 is 1.14 µM.

Question: And the IC50 [2]?
Answer: Its IC50 is 1.13 µM.

Question: And the IC50 [4]?
Answer: Its IC50 is 0.438 µM.

Question: CCC(c1ccc(-c2ccc(OC)cc2)cc1)c1cccnc1 (centres undefined) was tested. Which IC50 [4] did it give?
Answer: Its IC50 is > 5 µM.

Question: With CCC(c1ccncc1)c1ccc(-c2ccc(OC)cc2)cc1 (centres undefined) as the molecule, how does the IC50 [4] read?
Answer: Its IC50 is 1.61 µM.

Question: How did the IC50 [4] turn out when Oc1ccc(-c2ccc(C(O)n3ccnc3)cc2)cc1 (centres undefined) was run?
Answer: The IC50 was > 5 µM.

Question: How did the IC50 [4] turn out when Oc1ccc(-c2ccc(Cc3cccnc3)cc2)cc1 was run?
Answer: Its IC50 is 4.04 µM.

Question: Which IC50 [1] does the source give for Oc1ccc(-c2ccc(Cc3ccncc3)cc2)cc1 here?
Answer: Its IC50 is 0.251 µM.

Question: And the IC50 [5]?
Answer: Its IC50 is 3.21 µM.

Question: And the IC50 [2]?
Answer: Its IC50 is 0.341 µM.

Question: And the IC50 [4]?
Answer: The IC50 was 0.248 µM.

Question: And the IC50 [3]?
Answer: The IC50 was 3.07 µM.

Question: Which IC50 [1] does the source give for Nc1ccc(-c2ccc(Cc3ccncc3)cc2)cc1 here?
Answer: Its IC50 is 0.522 µM.

Question: What about the IC50 [5] of the same molecule?
Answer: Its IC50 is 2.45 µM.

Question: What about the IC50 [2] of the same molecule?
Answer: Its IC50 is 0.406 µM.

Question: What about the IC50 [4] of the same molecule?
Answer: Its IC50 is 0.408 µM.

Question: What about the IC50 [3] of the same molecule?
Answer: Its IC50 is 24.5 µM.

Question: For CC(=O)Nc1ccc(-c2ccc(Cc3ccncc3)cc2)cc1, which IC50 [4] is on record?
Answer: Its IC50 is > 5 µM.

Question: Which results are given for CC(=O)Nc1cccc(-c2ccc(Cc3ccncc3)cc2)c1?
Answer: IC50 [1]: 0.307 µM; IC50 [2]: 0.567 µM; IC50 [4]: 0.876 µM

Question: With NC(=O)c1ccc(-c2ccc(Cc3ccncc3)cc2)cc1 as the molecule, how does the IC50 [4] read?
Answer: Its IC50 is 1.79 µM.

Question: For CCC(c1ccc(-c2ccc(OC)cc2)cc1)n1ccnc1 (centres undefined), which IC50 [4] is on record?
Answer: The IC50 was > 5 µM.

Question: With CC(C)(C(=O)c1cccnc1)c1cccnc1 [METYRAPONE] as the molecule, how does the IC50 [4] read?
Answer: Its IC50 is > 10 µM.
